Starred links: 1 amine or outer side, 2 acyl side, 3 side chain; linkers in the order of their positions; H or OH if unused. Non-standard residues stand in square brackets, D forms with d. Residues, ends and D or L forms follow the SMILES beside them. *: point of attachment. X1 = O=C([C@H](CC1=CCC=CC1)N[*:1])[*:2]; Tos = Cc1ccc(S(=O)(=O)*)cc1; Cbz = O=C(OCc1ccccc1)*; Bn = c1ccc(C*)cc1

Data set [1] in a line: Stability of the compound in 0.2 M potassium phosphate buffer at pH 7.7 assessed as hydrolysis by measuring Tyr level in presence of alpha-amylase preparation. It is filed as ADME.
Data set [2] is described as follows: Stability of the compound in 0.2 M potassium phosphate buffer at pH 7.7 assessed as hydrolysis by measuring Ile/Phe + DiHPe level in presence of alpha-amylase preparation. The class given is ADME.
Data set [3] is described as follows: Stability of the compound in 0.2 M potassium phosphate buffer at pH 7.7 assessed as hydrolysis by measuring Leu/Lys level in presence of pronase. The class given is ADME. The essentials: (§1)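 Pronase digest in 0.2 M potassium phosphate buffer, pH 7.7, substrate:enzyme 5:1. Half the enzyme added at start and half after 18 h at 37 °C, then incubated 4 h more. Released amino acids quantified by amino acid analysis.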

Data set [4] can be described thus: Stability of the compound in 0.2 M potassium phosphate buffer at pH 7.7 assessed as hydrolysis by measuring Leu/Lys level in presence of alpha-amylase preparation. The class given is ADME.
Data set [5] can be described thus: Stability of the compound in 0.2 M potassium phosphate buffer at pH 7.7 assessed as hydrolysis by measuring Ile/Phe + DiHPe level in presence of pronase. It is filed as ADME. Put shortly: as §1
A short description of data set [6]: Stability of the compound in 0.2 M potassium phosphate buffer at pH 7.7 assessed as hydrolysis by measuring Tyr level in presence of pronase. It is filed as ADME. Put shortly:
as §1

Data set [7] in a line: Stability of the compound in 0.2 M potassium phosphate buffer at pH 7.7 assessed as hydrolysis by measuring Asn/Gln level in presence of pronase. It is filed as ADME. The essentials:
as §1

The nature of data set [8]: Stability of the compound in 0.2 M potassium phosphate buffer at pH 7.7 assessed as hydrolysis by measuring Gly level in presence of pronase. It is filed as ADME. Put shortly: as §1
Data set [9] is described as follows: Stability of the compound in 0.2 M potassium phosphate buffer at pH 7.7 assessed as hydrolysis by measuring Gly level in presence of alpha-amylase preparation. It is filed as ADME.
Data set [10] is described as follows: Stability of the compound in 0.2 M potassium phosphate buffer at pH 7.7 assessed as hydrolysis by measuring Asn/Gln level in presence of alpha-amylase preparation. The class given is ADME.
Data set [11] can be described thus: Stability of the compound in potassium phosphate buffer at pH 7 assessed as hydrolysis by measuring DiHPe level in presence of alpha-amylase preparation.
Data set [12] is described as follows: Stability of the compound in potassium phosphate buffer at pH 7 assessed as hydrolysis by measuring Phe level in presence of alpha-amylase preparation and cyclohexadiene.
Data set [13] can be described thus: Stability of the compound in potassium phosphate buffer at pH 7 assessed as hydrolysis by measuring DiHPe level in presence of alpha-amylase preparation and cyclohexadiene.
Data set [14] is described as follows: Stability of the compound in potassium phosphate buffer at pH 7 assessed as hydrolysis by measuring Phe level in presence of alpha-amylase preparation.
Data set [15] in a line: Stability of the compound in 0.2 M potassium phosphate buffer at […] assessed as hydrolysis by measuring Tyr level in presence of alpha-amylase preparation and cyclohexadiene. It is filed as ADME. The essentials:
(§2)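 Aspergillus oryzae α-amylase preparation, 1 mg per 0.9 µmol peptide, in potassium phosphate buffer pH 7, with 1,4-cyclohexadiene (10 µL) and toluene, under N2, 37 °C, 17 h. Adjusted to pH 2.2 for amino acid analysis. Phe from a control of constituent amino acids plus enzyme subtracted to give Phe in residue 3.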

Data set [16] in a line: Stability of the compound in 0.2 M potassium phosphate buffer at pH 7.7 assessed as hydrolysis by measuring Ile/Phe + DiHPe level in presence of papain and aminopeptidase M. The class given is ADME. Put shortly:
(§3)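 Papain digest in 0.5 M ammonium acetate, pH 5.3, with 0.15% mercaptoethanol, substrate:enzyme 20:1, 6 h at 37 °C. Acidified, clarified and lyophilized, then aminopeptidase M digest in 0.2 M potassium phosphate, pH 7.7, substrate:enzyme 1:1.5, 3 h at 37 °C. Amino acid analysis.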

Data set [17] can be described thus: Stability of the compound in 0.2 M potassium phosphate buffer at pH 7.7 assessed as hydrolysis by measuring Asn/Gln level in presence of pronase and aminopeptidase M. It is filed as ADME. The essentials:
(§4)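 Pronase digest in 0.2 M potassium phosphate, pH 7.7, substrate:enzyme 5:1, 37 °C, enzyme split over 18 h + 4 h. Digest acidified, clarified and lyophilized, then treated with aminopeptidase M (0.2 M potassium phosphate, pH 7.7, substrate:enzyme 1:1.5, 3 h, 37 °C). Amino acid analysis.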

Data set [18] is described as follows: Stability of the compound in 0.2 M potassium phosphate buffer at pH 7.7 assessed as hydrolysis by measuring Gly level in presence of alpha-amylase preparation and aminopeptidase M. It is filed as ADME.
Data set [19] is described as follows: Stability of the compound in 0.2 M potassium phosphate buffer at pH 7.7 assessed as hydrolysis by measuring Leu/Lys level in presence of papain and aminopeptidase M. The class given is ADME. Put shortly:
as §3

A short description of data set [20]: Stability of the compound in 0.2 M potassium phosphate buffer at pH 7.7 assessed as hydrolysis by measuring Gly level in presence of papain and aminopeptidase M. The class given is ADME. The essentials: as §3
A short description of data set [21]: Stability of the compound in 0.2 M potassium phosphate buffer at pH 7.7 assessed as hydrolysis by measuring Leu/Lys level in presence of alpha-amylase preparation and aminopeptidase M. It is filed as ADME.
Data set [22] is described as follows: Stability of the compound in 0.2 M potassium phosphate buffer at pH 7.7 assessed as hydrolysis by measuring Ile/Phe + DiHPe level in presence of alpha-amylase preparation and aminopeptidase M. It is filed as ADME.
Data set [23] in a line: Stability of the compound in 0.2 M potassium phosphate buffer at pH 7.7 assessed as hydrolysis by measuring Leu/Lys level in presence of pronase and aminopeptidase M. It is filed as ADME. Put shortly: as §4
The nature of data set [24]: Stability of the compound in 0.2 M potassium phosphate buffer at pH 7.7 assessed as hydrolysis by measuring Asn/Gln level in presence of papain and aminopeptidase M. The class given is ADME. Put shortly:
as §3

Data set [25] can be described thus: Stability of the compound in 0.2 M potassium phosphate buffer at […] assessed as hydrolysis by measuring Gly level in presence of alpha-amylase preparation and cyclohexadiene. It is filed as ADME. Put shortly: as §2
Data set [26] is described as follows: Stability of the compound in 0.2 M potassium phosphate buffer at pH 7.7 assessed as hydrolysis by measuring Asn/Gln level in presence of alpha-amylase preparation and aminopeptidase M. The class given is ADME.
The nature of data set [27]: Stability of the compound in […] assessed as hydrolysis by measuring Asn/Gln level in presence of alpha-amylase preparation and cyclohexadiene. It is filed as ADME. As to conditions: buffer. Put shortly: as §2
Data set [28] is described as follows: Stability of the compound in […] potassium phosphate buffer at […] assessed as hydrolysis by measuring Ile/Phe + DiHPe level in presence of alpha-amylase preparation and cyclohexadiene. The class given is ADME. The essentials:
as §2

Data set [29] is described as follows: Stability of the compound in 0.2 M potassium phosphate buffer at pH 7.7 assessed as hydrolysis by measuring Tyr level in presence of papain and aminopeptidase M. It is filed as ADME. Put shortly:
as §3

Data set [30] is described as follows: Stability of the compound in 0.2 M potassium phosphate buffer at pH 7.7 assessed as hydrolysis by measuring Tyr level in presence of alpha-amylase preparation and aminopeptidase M. It is filed as ADME.
Data set [31] in a line: Stability of the compound in […] assessed as hydrolysis by measuring Leu/Lys level in presence of alpha-amylase preparation and cyclohexadiene. As to conditions: buffer. The class given is ADME. The essentials: as §2
A short description of data set [32]: Stability of the compound in 0.2 M potassium phosphate buffer at pH 7.7 assessed as hydrolysis by measuring Gly level in presence of pronase and aminopeptidase M. The class given is ADME. The essentials: as §4
Data set [33] in a line: Stability of the compound in 0.2 M potassium phosphate buffer at pH 7.7 assessed as hydrolysis by measuring Ile/Phe + DiHPe level in presence of pronase and aminopeptidase M. The class given is ADME. The essentials:
as §4

On to `CC[C@H](C)[C@@H]1NC(=O)[C@H](Cc2ccc(O)cc2)NC(=O)[C@@H](N)CSSC[C@@H](C(=O)N2CCC[C@H]2C(=O)N[C@@H](CC(C)C)C(=O)NCC(N)=O)NC(=O)[C@H](CC(N)=O)NC(=O)[C@H](CCC(N)=O)NC1=O` [OXYTOCIN], for which the Drug degradation in [1] is on record as 63 mol%; in data set [2], 72 mol%; in [3], 60 mol%; in [4] it was 77 mol%; in data set [5] it was 54 mol%; in [6], 70 mol%. Besides, the Drug degradation in [7] is recorded as 76 mol%; in data set [8], 36 mol%; in data set [9], 63 mol%; in [10], 110 mol%.

For `Cc1ccc(S(=O)(=O)NCCCC[C@H](NC(=O)[C@@H]2CCCN2C(=O)[C@H](CSCc2ccccc2)NC(=O)[C@H](CC(N)=O)NC(=O)[C@H](CCC(N)=O)NC(=O)[C@H](CC2=CCC=CC2)NC(=O)[C@H](Cc2ccc(OCc3ccccc3)cc2)NC(=O)[C@H](CSCc2ccccc2)NC(=O)OCc2ccccc2)C(=O)NCC(N)=O)cc1` (Cbz-C(Bn)Y(Bn)[X1]QNC(Bn)PK(Tos)G-NH2), the Drug degradation in data set [11] stood at 57.6 mol%; in data set [1] it was 77 mol%; in [12], 4.4 mol%; in data set [13], 52.4 mol%; in data set [14], 3.9 mol%; in data set [15], 73 mol%. Besides, the values for the Drug degradation in data set [9] and in data set [10] were 18 mol% and 67 mol%, respectively.

Consider `CC[C@H](C)[C@H](NC(=O)[C@H](Cc1ccc(O)cc1)NC(=O)[C@@H](N)CS(=O)(=O)O)C(=O)N[C@@H](CCC(N)=O)C(=O)N[C@@H](CC(N)=O)C(=O)N[C@@H](CS(=O)(=O)O)C(=O)N1CCC[C@H]1C(=O)N[C@@H](CC(C)C)C(=O)NCC(N)=O`, for which the Drug degradation turned out to be 13 mol% in data set [16]; 124 mol% in data set [17]; 60 mol% in [18]; 14 mol% in data set [19]; 13 mol% in data set [20]; 26 mol% in data set [1]. Moreover, the Drug degradation stood at 85 mol% in data set [21]; 82 mol% in data set [22]; 65 mol% in data set [23]; 75 mol% in data set [2]; 14 mol% in [24]; 46 mol% in data set [3]. For the same molecule, the Drug degradation in data set [4] came to 72 mol%; in [25], 38 mol%; in data set [5] it was 38 mol%; in [26] it was 90 mol%; in data set [7] it was 86 mol%; in data set [8] it was 44 mol%. Moreover, the Drug degradation came to 23 mol% in data set [15]; 86 mol% in [27]; 51 mol% in data set [28]; 50 mol% in data set [9]; 30 mol% in data set [29]; 35 mol% in data set [30]. Besides, the Drug degradation in data set [10] is 72 mol%; in data set [31], 57 mol%; in data set [32] it was 54 mol%; in data set [33] it was 65 mol%.

The values are drawn from ChEMBL document CHEMBL3244368, “[3-(1,4-Cyclohexadienyl)-L-alanine,8-lysine]vasopressin: synthesis and some pharmacological properties” (J Med Chem, 1979).
